Sampled rows, rich in hits. Any-hit rate of the full collection: about 3.7%.
hERG protect – compounds protecting human hERG from proarrhythmic drug block; Q12809; CHO-hERG, FluxOR thallium flux, dofetilide IC70 present; activation (rescue from dofetilide block), less the hit threshold, % at 10 µM; 310,000 compounds, 0.51% hits; AID 1511;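 active = activation above the mean of controls blocked by dofetilide plus 5 SD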;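 note: thallium influx through hERG after potassium depolarization seen as dye fluorescence rise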
KCNK9 block – inhibitors of human KCNK9 two-pore domain potassium channel | Q9NPC2 | HEK293 KCNK9, FluxOR thallium flux fluorescence; hits give low values | B-score at 10 µM | 310,000 compounds, 1.2% hits;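 active = ratio B-score over 3 SD below the library mean, with starting fluorescence within 5 SD of its mean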;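 note: negative B-score means less thallium flux so channel inhibition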
Target sequence (Q9NPC2 whole entry, looked up, the tested form may be a part): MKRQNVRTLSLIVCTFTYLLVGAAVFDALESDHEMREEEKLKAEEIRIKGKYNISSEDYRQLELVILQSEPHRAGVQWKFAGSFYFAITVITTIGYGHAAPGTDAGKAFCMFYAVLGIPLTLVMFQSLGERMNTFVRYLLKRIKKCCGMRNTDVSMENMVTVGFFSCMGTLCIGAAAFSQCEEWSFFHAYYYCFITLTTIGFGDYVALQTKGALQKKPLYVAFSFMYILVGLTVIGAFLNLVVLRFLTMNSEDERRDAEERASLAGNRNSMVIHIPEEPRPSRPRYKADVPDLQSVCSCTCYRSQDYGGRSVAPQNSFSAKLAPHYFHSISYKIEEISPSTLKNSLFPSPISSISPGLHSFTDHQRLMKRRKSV
KCNQ1 inh – human KCNQ1 channel inhibition | P51787 | CHO-K1 KCNQ1, FluxOR thallium flux fluorescence; hits give high values | B-score at 10 µM | 310,000 compounds, 1.3% hits | AID 2642;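 active = compounds whose thallium flux B-score, printed positive for inhibition, exceeds three library SD while starting fluorescence stays within three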;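 note: channel opened by potassium depolarization with thallium stimulus after 20 min compound exposure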
Kir21 block – blocks the mouse Kir2.1 inward-rectifier potassium channel; 310,000 compounds, 0.85% hits; HEK293-Kir2.1, FluxOR thallium flux fluorescence; hits give low values; P35561; B-score at 10 µM; AID 1672;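 active = fluorescence ratio B-score at or below minus 3 SD of library scores, with starting-brightness B-score within 2 SD, cut at about -4.2 in these data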;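 note: channel flux triggered by added potassium and thallium sulfate stimulus; B-score of peak minus minimum fluorescence over baseline after thallium stimulus; more negative B-score means stronger Kir2.1 block with less thallium influx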
KCNQ1 pot – potentiators or activators of human KCNQ1 potassium channel; B-score at 10 µM; CHO-K1 KCNQ1, thallium flux FluxOR fluorescence; hits give high values; 310,000 compounds, 0.35% hits;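 active = fluorescence ratio B-score, a plate-corrected score, at least three library SD, with initial intensity B-score within 5 SD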
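Assay system: CHO-K1 cells stably expressing KCNQ1; Medium: assay buffer with matched DMSO; Also added: K+/Tl+ depolarizing stimulus; Dosing: single dose; Timing: dye 90 min, compound 20 min, room temperature; Measured by: kinetic FluxOR thallium fluorescence, 10-s 1-Hz baseline, 110-s post-stimulus read; Read-out: peak-minus-minimum fluorescence over initial fluorescence, negative-control normalized, B-scored.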
KCNK3 block – human KCNK3 channel inhibition, primary screen. CHO-KCNK3 thallium flux, FluxOR fluorescence; hits give low values. 340,000 compounds, 0.84% hits. AID 602410. O14649. B-score at 10 µM;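 active = B-score under library mean minus 4 SD, starting fluorescence ratio at most library mean plus 5 SD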;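 note: more negative B-score means stronger inhibition of thallium flux through KCNK3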
KCNK9 block conf – human KCNK9 inhibitor confirmation; 4,900 compounds, 43% hits; inhibition, % at 10 µM; HEK293 KCNK9 cells, FluxOR thallium flux fluorescence; shares compounds with KCNK9 block;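 active = thallium signal inhibited by more than 5 SD of the compound-free buffer control wells, on both duplicate plates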
Kir21 sel – selectivity of KCNK9 modulators against mouse Kir2.1; shares compounds with KCNK9 block; Kir2.1 cells, FluxOR thallium flux fluorescence; inhibition, % at 10 µM; 4,900 compounds, 4% hits;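 active = thallium signal drop more than 5 SD beyond the mean of the no-compound control wells, seen in both duplicate plates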;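 note: signal is fluorescence rise after thallium addition divided by baseline fluorescence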
HEK293 Tl ctr – second check of KCNK9 modulator effects in non-induced HEK293 cells | shares compounds with KCNK9 block | FluxOR thallium flux | inhibition, % at 10 µM | 4,900 compounds, 40% hits | AID 492997;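 active = thallium signal drop beyond 5 SD of the untreated control mean, on both duplicate plates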
Numbers stand for hits; - = inactive; . = no result shown.

SMILES	hERG protect	KCNK9 block	KCNQ1 inh	Kir21 block	KCNQ1 pot	KCNK3 block	KCNK9 block conf	Kir21 sel	HEK293 Tl ctr
O=C(Nc1ccccc1C(=O)N1CCN(Cc2ccccc2)CC1)c1ccc(F)cc1	-	-	-	-	-	-	.	.	.
CN(Cc1ccccc1)C(=O)c1[nH]cnc1C(=O)Nc1nccs1	.	.	.	.	.	-	.	.	.
Cc1ccccc1CN1CCN(Cc2ccccc2C(F)(F)F)CC1	-	-	-	-	-	-	-	-	-
COc1ccc(OC)c(-c2csc(NC(=O)C3c4ccccc4Oc4ccccc43)n2)c1	-	-9.13	-	-	-	-	36.0%	-	32.5%
O=C(NCCS(=O)(=O)N1CCCCCC1)c1ccccc1	-	-	-	-	-	-	.	.	.
Cc1cc(C)c(NC(=O)CSc2nnc(CNC(=O)c3ccco3)o2)c(C)c1	-	-	-	-	-	-	.	.	.
CCOC(=O)/C(=N\Nc1cc(C(F)(F)F)ccc1Cl)N(CC)CC	-	-13.3	-	-	-	-	54.5%	-	41.5%
CC(C)c1ccc(-n2c(-c3ccccc3)c[n+]3c2CCc2ccccc2-3)cc1	-	-15.7	-	-13.7	-	-	71.5%	75.0%	31.5%
Oc1oc(-c2ccccc2)nc1C=Nc1cccc2ccccc12	-	-9.9	-	-	-	-	-	-	45%
COc1ccc(Br)cc1/C=C/C(=O)Nc1ccc2ccccc2c1	-	-	-	-	-	-	.	.	.
COc1ccccc1N1CCN(C(=O)COc2ccc(Cl)cc2Br)CC1	-	-	-	-	-	-	.	.	.
Cc1ccc(NC2CCCN(C(=O)c3cn(C)c4ccccc34)C2)cc1C (stereo unspecified)	-	-	-	-	-	-	-	-	-
Cc1ccc(SCCC(=O)NCCSCc2ccccc2C)cc1	-	-	-	-	-	-	-	-	-
CCOc1ccc(CCNC(=O)CSCc2ccc(C)cc2)cc1OCC	-	-	-	-6	-	-	-	-	-
c1ccc(Nc2nc(N3CCCC3)nc(N3CCCC3)n2)cc1	-	-	-	-	-	-	.	.	.
CC/C(=N\NC(=S)Nc1ccc(OC)cc1)c1ccc(OC(F)F)cc1	-	-	-	-	-	-	-	-	-
Oc1cc(-c2ccccc2)c2ccccc2c1	-	-11	8	-4.6	-	-	49%	-	34%
Cc1ccccc1NC(=O)C(c1ccccc1)C1CCCC1 (stereo unspecified)	-	-	-	-	-	-	.	.	.
COc1cc2c(cc1OC)-c1nnc(-c3ccco3)n1C1(CCCC1)C2	-	-13	-	-	-	-	46%	-	28%
COc1cc(C2C(C#N)=C(N)Oc3cc(O)ccc32)cc2c1OCO2 (stereo unspecified)	-	-	-	-	-	-	.	.	.
O=C1/C(=C\c2ccc(Br)o2)SC(=Nc2ccccc2)N1c1ccccc1	-	-8.4	-	-	-	-	-	-	37%
CC(C)(C)c1ccc(C(=O)N2CCCC2c2cccs2)cc1 (stereo unspecified)	-	-	-	-	-	-	-	-	-
CC(C(=O)Nc1ccc(Cl)cc1)N(C)Cc1cccs1 (stereo unspecified)	-	-11	-	-	-	-	56%	-	25%
CCn1cc(/C=C(\NC(=O)c2ccccc2F)C(=O)NCCN2CCOCC2)c2ccccc21	-	-	-	-	-	-	-	-	-
COc1ccc2c(c1)c(C(=O)N/N=C/c1cn(C)c3ccccc13)c(C)n2C	-	-9.4	-	-	-	-	-	-	-
SMILES	hERG protect	KCNK9 block	KCNQ1 inh	Kir21 block	KCNQ1 pot	KCNK3 block	KCNK9 block conf	Kir21 sel	HEK293 Tl ctr
Clc1ccc(CSc2nccn2Cc2ccccc2)cc1	-	-	-	-	-	-	.	.	.
COc1ccccc1/C=C/C=N/N1CCN(Cc2ccccc2)CC1	-	-	-	-	-	-	-	-	-
COc1ccc2c(c1)Cc1sc(NC(=O)c3ccco3)nc1-2	-	-	-	-	-	-	.	.	.
Cc1ccccc1CSCCNC(=O)CCSc1ccccc1	-	-	-	-	-	-	-	-	-
Clc1ccc(C(c2nnnn2C2CCCCC2)N(Cc2cccnc2)Cc2ccco2)cc1 (stereo unspecified)	-	-11	-	-	-	-	-	-	45%
O=C(c1ccco1)N1CCCN(Cc2nc(-c3ccc4c(c3)OCO4)no2)CC1	-	-	-	-	-	-	.	.	.
O=C(CSCc1cccc(Cl)c1)NCc1ccc2c(c1)OCO2	-	-	-	-	-	-	.	.	.
CN(CC(=O)Nc1ccc(F)cc1)S(=O)(=O)c1ccc2c(c1)c(=O)n(C)c(=O)n2C	-	-	-	-	-	-	.	.	.
CCOC(=O)c1sc(NC(=O)c2c(CC)noc2C)nc1C	.	.	.	.	.	-	.	.	.
CC(NCc1ccc(OCc2ccc(Cl)cc2)cc1)C(O)c1ccccc1 (stereo unspecified)	-	-	-	-	-	-	.	.	.
Cc1ccc(SCC(=O)NCCSCc2ccccc2)cc1	-	-	-	-	-	-	-	-	-
Cc1ccc(CN2CCN(/N=C/C=C/c3ccccc3[N+](=O)[O-])CC2)cc1	-	-	-	-	-	-	-	-	-
O=C(c1sc2ccccc2c1Cl)N1CCN(c2ccc(F)cc2)CC1	-	-	-	-	-	-	-	-	-
S=C(NCCc1ccccc1)Nc1ccc(Cl)cc1	-	-	-	-	-	-	.	.	.
Cc1nnc(SCc2ccc(Cl)cc2)nc1/C=C/N(C)C	-	-	-	-	-	-	-	-	-
CCC(=O)N(CCC(c1ccc(C)cc1)c1ccco1)Cc1ccco1 (stereo unspecified)	-	-16	-	-	-	-	68%	-	46%
Cc1cc(C2=CC(=O)C[C@H](c3ccc4c(c3)OCO4)C2)ccc1F	.	.	.	.	.	-	.	.	.
CN(C(=O)COc1ccc(Cl)cc1Cl)c1nnc(C23CC4CC(CC(C4)C2)C3)s1	-	-	-	-	-	-	-	-	-
Cc1ccc(NS(=O)(=O)c2cc(C(=O)NCCSc3ccc(C)cc3)ccc2C)cc1	-	-	-	-	-	-	-	-	-
Oc1ccc(/C=N/N(c2ccccc2)c2ccccc2)c(O)c1O	-	-	-	-	-	-	.	.	.
COCCn1c(C)cc(/C=N/NC(=O)c2cc3ccccc3cc2O)c1C	.	.	.	.	.	-	.	.	.
Cc1ccc(C)c(C(=O)COC(=O)c2ccc(Br)o2)c1	-	-8.7	-	-	-	-	36.5%	-	-
CC(=O)c1ccc2c(c1)N(C)c1ccccc1S2	-	-	-	-	-	-	-	-	-
c1ccc(CCCCN2C(Nc3ccccc3)=NC[C@@H]2Cc2ccccc2)cc1	.	.	.	.	.	-	.	.	.

Screening results deposited in PubChem by Johns Hopkins Ion Channel Center.
